Data: ChEMBL document CHEMBL4699439, “Design and development of novel N-(pyrimidin-2-yl)-1,3,4-oxadiazole hybrids to treat cognitive dysfunctions” (Bioorg Med Chem, 2019)
Activity calls are given as the source filed them. The calls are words filed in the database; no cut-off is given here.

Experiments:
Acetylcholinesterase [1] = biological target: Acetylcholinesterase (Electrophorus electricus, UniProt O42275); assay: Inhibition of recombinant Electric eel AChE incubated for 15 mins by amplex red reagent based fluorescence assay
Sequence of Acetylcholinesterase (Electrophorus electricus, UniProt O42275) (O42275 whole entry): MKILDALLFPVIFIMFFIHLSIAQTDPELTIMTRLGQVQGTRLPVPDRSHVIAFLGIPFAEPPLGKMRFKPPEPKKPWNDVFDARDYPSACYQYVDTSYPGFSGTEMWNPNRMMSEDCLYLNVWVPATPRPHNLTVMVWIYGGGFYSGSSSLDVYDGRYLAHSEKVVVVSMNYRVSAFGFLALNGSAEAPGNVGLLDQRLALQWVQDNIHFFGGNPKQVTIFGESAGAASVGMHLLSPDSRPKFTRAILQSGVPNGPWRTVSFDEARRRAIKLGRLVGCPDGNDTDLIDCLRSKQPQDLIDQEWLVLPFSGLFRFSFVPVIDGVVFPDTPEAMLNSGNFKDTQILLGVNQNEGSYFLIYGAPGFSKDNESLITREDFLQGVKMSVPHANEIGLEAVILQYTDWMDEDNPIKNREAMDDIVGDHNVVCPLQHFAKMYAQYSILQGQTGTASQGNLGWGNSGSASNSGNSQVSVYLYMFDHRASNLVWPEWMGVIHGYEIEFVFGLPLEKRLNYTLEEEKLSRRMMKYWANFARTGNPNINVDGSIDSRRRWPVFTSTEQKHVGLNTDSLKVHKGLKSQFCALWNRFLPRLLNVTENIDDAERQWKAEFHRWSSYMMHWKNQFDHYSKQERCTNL

Cholinesterase [2] = biological target: Cholinesterase (Equus caballus, UniProt P81908); assay: Inhibition of equine serum BChE using butyrylthiocholine iodide as substrate incubated for 30 mins followed by substrate addition and measured for 20 mins by Ellman's method
Sequence of Cholinesterase (Equus caballus, UniProt P81908) (P81908 whole entry): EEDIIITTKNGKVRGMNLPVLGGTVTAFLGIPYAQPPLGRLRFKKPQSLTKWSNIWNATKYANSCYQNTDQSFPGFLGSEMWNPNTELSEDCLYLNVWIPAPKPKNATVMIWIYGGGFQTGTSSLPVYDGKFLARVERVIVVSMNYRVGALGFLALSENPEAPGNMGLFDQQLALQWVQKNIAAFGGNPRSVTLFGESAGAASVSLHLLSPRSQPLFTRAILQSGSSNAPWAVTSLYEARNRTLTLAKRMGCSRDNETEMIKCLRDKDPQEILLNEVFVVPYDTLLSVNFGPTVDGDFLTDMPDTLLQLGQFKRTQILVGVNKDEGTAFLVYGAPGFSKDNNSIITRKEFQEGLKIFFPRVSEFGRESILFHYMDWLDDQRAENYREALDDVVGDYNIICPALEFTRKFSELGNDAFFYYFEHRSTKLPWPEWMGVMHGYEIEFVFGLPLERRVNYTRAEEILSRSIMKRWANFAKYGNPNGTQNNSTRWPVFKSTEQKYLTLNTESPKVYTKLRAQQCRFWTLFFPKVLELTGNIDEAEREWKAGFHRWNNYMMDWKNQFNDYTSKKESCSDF

[3] = Antioxidant activity assessed as DPPH radical scavenging activity at 20 uM after 30 mins under dark condition by DPPH assay relative to control; type: functional
In short: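 Test compound at 20 µM (solution strength) mixed with 0.5 mM DPPH solution and kept in the dark for 30 min. Absorbance read at 517 nm. % inhibition = (A0−At)/A0 × 100. Ascorbic acid used as standard. Run in triplicate.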

Cholinesterase [4] = biological target: Cholinesterase (Homo sapiens, UniProt P06276); assay: Inhibition of human serum BChE using butyrylthiocholine iodide as substrate preincubated for 10 mins followed by substrate addition and measured for 10 mins by DTNB reagent based Ellman's method; type: cell-free
Sequence of Cholinesterase (Homo sapiens, UniProt P06276) (P06276 whole entry): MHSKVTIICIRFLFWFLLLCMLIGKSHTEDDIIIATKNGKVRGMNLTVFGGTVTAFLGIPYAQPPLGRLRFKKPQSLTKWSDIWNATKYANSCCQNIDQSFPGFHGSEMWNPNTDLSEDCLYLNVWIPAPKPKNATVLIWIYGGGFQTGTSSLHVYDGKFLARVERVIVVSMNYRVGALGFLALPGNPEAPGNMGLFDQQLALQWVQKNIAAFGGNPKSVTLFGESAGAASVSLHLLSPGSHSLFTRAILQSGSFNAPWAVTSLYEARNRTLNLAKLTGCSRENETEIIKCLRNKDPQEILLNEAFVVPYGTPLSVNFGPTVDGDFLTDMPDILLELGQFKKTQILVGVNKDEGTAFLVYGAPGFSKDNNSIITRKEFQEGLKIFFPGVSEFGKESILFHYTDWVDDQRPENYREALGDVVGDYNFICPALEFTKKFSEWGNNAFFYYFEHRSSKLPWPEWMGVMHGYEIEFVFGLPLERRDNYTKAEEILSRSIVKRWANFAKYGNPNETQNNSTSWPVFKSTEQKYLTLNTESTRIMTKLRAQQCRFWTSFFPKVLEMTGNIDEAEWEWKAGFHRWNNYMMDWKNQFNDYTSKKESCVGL
In short: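 Enzyme is BChE from human serum, 0.02 units/ml in 0.1% gelatin pH 7.4, preincubated with compound 10 min at 37 °C. Then 0.1 M phosphate containing 340 µM DTNB and 550 µM BTCI added. A412 followed 10 min at 37 °C. DMSO ≤1%. IC50 from nonlinear log-inhibitor fit, n=3.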

Acetylcholinesterase [5] = biological target: T1, Acetylcholinesterase (Homo sapiens, UniProt P22303); assay: Inhibition of human erythrocyte AChE using acetylthiocholine iodide as substrate preincubated for 10 mins followed by substrate addition and measured for 10 mins by DTNB reagent based Ellman's method; type: tissue-based
T1 sequence (P22303 whole entry): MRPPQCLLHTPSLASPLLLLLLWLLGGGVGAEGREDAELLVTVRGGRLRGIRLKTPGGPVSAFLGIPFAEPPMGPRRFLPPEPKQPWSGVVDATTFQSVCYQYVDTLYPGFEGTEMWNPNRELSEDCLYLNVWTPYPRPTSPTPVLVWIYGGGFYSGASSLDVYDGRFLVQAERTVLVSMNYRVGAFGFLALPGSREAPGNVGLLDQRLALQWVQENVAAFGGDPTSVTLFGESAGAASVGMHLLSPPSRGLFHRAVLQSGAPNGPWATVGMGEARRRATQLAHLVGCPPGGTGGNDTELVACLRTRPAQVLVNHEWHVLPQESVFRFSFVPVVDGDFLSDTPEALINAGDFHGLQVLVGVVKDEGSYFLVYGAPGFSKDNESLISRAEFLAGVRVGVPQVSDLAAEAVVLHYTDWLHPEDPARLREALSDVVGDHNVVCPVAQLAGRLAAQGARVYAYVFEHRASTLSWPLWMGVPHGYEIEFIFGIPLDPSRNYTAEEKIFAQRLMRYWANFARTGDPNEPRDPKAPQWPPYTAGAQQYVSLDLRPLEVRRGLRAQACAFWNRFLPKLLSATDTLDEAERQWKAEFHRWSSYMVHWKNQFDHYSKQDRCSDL

[6] = Effective permeability of compound in PBS buffer at pH 7.4 at 25 ug/ml incubated for 20 hrs by PAMPA-BBB assay
SH-SY5Y = assay: Neuroprotection against amyloid beta (25 to 35)-induced toxicity in human SH-SY5Y cells assessed as cell viability at 10 uM preincubated for 2 hrs followed by incubation with amyloid beta (25 to 35) for 24 hrs relative to control; type: functional; conditions: time 26 hrs, read-out: Activity
Mus musculus [7] = assay: Reversal of scopolamine-induced memory cognitive memory impairment in po dosed Swiss albino mouse assessed as increase in transfer latency time administered once daily for 7 days and administered with scopolamine at 30 mins after compound challenge on 7th day and measured during acquisition trial on day 7 by passive avoidance test; type: functional, organism-based; conditions: dose mg/kg 2.5-10, time 7.0 day
In short: (§1)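 Dosing as for the Y-maze: p.o. in CMC daily for 7 days, scopolamine 0.5 mg/kg i.p. on day 7, six mice per group. Apparatus is a two-compartment lit/dark box. Acquisition begins 5 min after scopolamine, with the mouse held in the lit side for 30 s. Latency to enter the dark side recorded as transfer latency time. No foot shock in the retention trial.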

[8] = Acute toxicity in Swiss albino mouse assessed as convulsion at 500 mg/kg, po measured for 14 days; type: organism-based; conditions: in vivo, 336 h, time 14 day
In short: (§2)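 Adult male Swiss albino mice, 25-30 g, dosed orally following OECD 423 at various doses up to 500 mg/kg. Watched at 30 min, 2 h, 4 h and 24 h for autonomic and behavioural changes. Followed for 14 days for tremors, convulsions, salivation, diarrhea, lethargy, sleep and coma.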

Mus musculus [9] = assay: Antioxidant activity in scopolamine-induced memory impairment Swiss albino mouse model assessed as reduction in scopolamine-induced oxidative stress by measuring increase in SOD level at 10 mg/kg, po administered once daily for 7 days and administered with scopolamine at 30 mins after compound challenge on 7th day; type: functional, organism-based; conditions: time 7.0 day
In short: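 Same mouse dosing and brain supernatant preparation as the oxidative-stress assays. For SOD, supernatant mixed with reagent containing 0.1 mM EDTA, 24 µM NBT and 50 mM Na2CO3, plus hydroxylamine hydrochloride. Assay at pH 10.2, absorbance read at 560 nm.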

Acetylcholinesterase [10] = biological target: T1, Acetylcholinesterase; assay: Inhibition of human AChE-induced amyloid beta(1 to 42) aggregation incubated for 48 hrs by thioflavin-T fluorescence method; conditions: dose microM 5-20, time 48.0 hrs
In short: (§3)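 Aβ1-42 (10 µM) incubated with hAChE ([…]) with or without compound (5, 10 and 20 µM) at 37 °C for 48 h, DMSO below 1%. ThT then added at 5 µM. Fluorescence read at ex 485/em 528 nm. % inhibition taken from intensities with vs without inhibitor. Run in triplicate.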

Mus musculus [11] = assay: Antioxidant activity in scopolamine-induced memory impairment Swiss albino mouse model assessed as reduction in scopolamine-induced oxidative stress by measuring decrease in malondialdehyde level at 10 mg/kg, po administered once daily for 7 days and administered with scopolamine at 30 mins after compound challenge on 7th day by TBARS assay; type: functional, organism-based; conditions: time 7.0 day
In short: (§4)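 Male Swiss albino mice, six per group. Compound suspended in 0.3% w/v CMC, given p.o. once daily for 7 days. Scopolamine HBr 0.5 mg/kg i.p., in water, given 30 min after dosing on day 7. After behavioural tests, whole brain homogenised in 10 mM PBS pH 7.4 and supernatant used. Protein by Lowry method. For MDA (TBARS), supernatant incubated 2 h at 37 °C, TCA-precipitated, heated with 0.67% thiobarbituric acid at 50 °C for 10 min, A532, expressed as moles MDA/mg protein. For nonprotein thiol (Sedlak–Lindsay), TCA supernatant in Tris-EDTA pH 8.9 reacted with DTNB, A412 within 5 min, expressed as µM/mg protein.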

[12] = Acute toxicity in Swiss albino mouse assessed as diarrhea at 500 mg/kg, po measured for 14 days; type: organism-based; conditions: in vivo, 336 h, time 14 day; in short: as §2
Acetylcholinesterase [13] = biological target: T1, Acetylcholinesterase; assay: Inhibition of human AChE-induced amyloid beta(1 to 42) aggregation at Abeta:compound concentration ratio of 1:2 incubated for 48 hrs by thioflavin-T fluorescence method; in short: as §3
[14] = Acute toxicity in Swiss albino mouse assessed as sleep at 500 mg/kg, po measured for 14 days; type: organism-based; conditions: in vivo, 336 h, time 14 day; in short: as §2
[15] = Acute toxicity in Swiss albino mouse assessed as feeding behavior at 500 mg/kg, po observed for 24 hrs; type: organism-based; conditions: in vivo; in short: as §2
Mus musculus [16] = assay: Ex vivo inhibition of Swiss mouse brain AChE using ACTI as substrate at 10 mg/kg, po administered once daily for 7 days and administered with scopolamine at 30 mins after compound challenge on 7th day and measured on day 7 by Ellman's method; type: functional, organism-based; conditions: time 7.0 day
In short: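 Male Swiss albino mice dosed p.o. daily for 7 days in 0.3% CMC. Scopolamine 0.5 mg/kg i.p. given 30 min after the day-7 dose. Brain homogenate supernatant incubated with 0.1 M phosphate pH 7.4 and DTNB for 10 min at 37 °C. ATCI then added from a 7.5 mM stock. A412 followed for 10 min. Expressed as ACh hydrolysed/min/mg protein (Lowry).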

[17] = Acute toxicity in Swiss albino mouse assessed as lacrimation at 500 mg/kg, po observed for 24 hrs; type: organism-based; conditions: in vivo; in short: as §2
in vitro = conditions: human, SH-SY5Y cells
[18] = Acute toxicity in Swiss albino mouse assessed as salivation at 500 mg/kg, po measured for 14 days; type: organism-based; conditions: in vivo, 336 h, time 14 day; in short: as §2
[19] = Acute toxicity in Swiss albino mouse assessed as tremor at 500 mg/kg, po measured for 14 days; type: organism-based; conditions: in vivo, 336 h, time 14 day; in short: as §2
Mus musculus [20] = assay: Antioxidant activity in scopolamine-induced memory impairment Swiss albino mouse model assessed as reduction in scopolamine-induced oxidative stress by measuring increase in total non-protein thiol level at 10 mg/kg, po administered once daily for 7 days and administered with scopolamine at 30 mins after compound challenge on 7th day; type: functional, organism-based; conditions: time 7.0 day; in short: as §4
[21] = Acute toxicity in Swiss albino mouse assessed as mortality at 500 mg/kg, po observed for 24 hrs; type: organism-based; conditions: in vivo; in short: as §2
Mus musculus [22] = assay: Reversal of scopolamine-induced memory cognitive memory impairment in po dosed Swiss albino mouse assessed as increase in spontaneous alteration rate administered once daily for 7 days and administered with scopolamine at 30 mins after compound challenge on 7th day and measured for 5 mins on day 7 by Y-maze test; type: functional, organism-based; conditions: dose mg/kg 2.5-10, time 7.0 day
In short: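 Male Swiss albino mice, six per group. Compound given p.o. in 0.3% CMC daily for 7 days, at 2.5, 5 or 10 mg/kg. Scopolamine 0.5 mg/kg i.p. given 30 min after the day-7 dose. Each mouse placed in a three-arm Y-maze and arm entries and alternations recorded over 5 min. % alternation = alternations/(total entries−2) × 100.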

Mus musculus [23] = assay: Reversal of scopolamine-induced memory cognitive memory impairment in po dosed Swiss albino mouse assessed as increase in transfer latency time administered once daily for 7 days and administered with scopolamine at 30 mins after compound challenge on 7th day and measured during retention trial on day 7 by passive avoidance test; type: functional, organism-based; conditions: dose mg/kg 2.5-10, time 7.0 day; in short: as §1
Acetylcholinesterase [24] = biological target: T1, Acetylcholinesterase; assay: Non-competitive inhibition of human erythrocyte AChE using acetylthiocholine iodide as substrate at 0.15 to 0.6 uM preincubated for 10 mins followed by substrate addition and measured for 10 mins by Ellman's method based Line-weaver Burk plot analysis; type: tissue-based

SMILES	inhibition [3] [%]	IC50 (Cholinesterase [4]) [µM]	IC50 (Acetylcholinesterase [5]) [µM]	further results
C#CCOc1ccc(-c2cc(-c3ccc(OCCN4CCOCC4)cc3)nc(N)n2)cc1				IC50 (Acetylcholinesterase [1]): 0.304 µM; IC50 (Cholinesterase [2]): 0.666 µM
Cc1ccc(-c2nnc(Nc3ncccn3)o2)cc1	< 20	> 50.1	1.62	
Brc1ccc(-c2nnc(Nc3ncccn3)o2)cc1	47.8	22.9	3.72	
COc1cc2c(cc1OC)C(=O)C(CC1CCN(Cc3ccccc3)CC1)C2 (configuration not stated)	< 20			
O=[N+]([O-])c1ccccc1-c1nnc(Nc2ncccn2)o1	51.8	> 50.1	3.39	
O=[N+]([O-])c1ccc(-c2nnc(Nc3ncccn3)o2)cc1	< 20	> 50.1	> 5.01	
Clc1ccccc1-c1nnc(Nc2ncccn2)o1	< 20	> 50.1	> 5.01	
COc1ccc(-c2nnc(Nc3ncccn3)o2)cc1OC	49.5	> 50.1	1.91	
Fc1ccc(-c2nnc(Nc3ncccn3)o2)cc1	41.9	> 50.1	2.4	
O=C1O[C@H]([C@@H](O)CO)C(O)=C1O	64.6			
Oc1ccc(-c2nnc(Nc3ncccn3)o2)cc1	63.4	> 50.1	1.74	Papp at 20 h, 25 ug/ml [6]: 3.23 ×10⁻⁶ cm/s
c1ccc(-c2nnc(Nc3ncccn3)o2)cc1	51.4	> 50.1	2.04	
Brc1ccc(CSc2nnc(CSc3nc4ccccc4s3)o2)cc1				viability at 10 µM (SH-SY5Y): 95.7%
Oc1ccccc1-c1nnc(Nc2ncccn2)o1	58.8	> 50.1	> 5.01	
Brc1cccc(-c2nnc(Nc3ncccn3)o2)c1	47.9	20.4	3.31	
c1cnc(Nc2nnc(-c3cccc4ccccc34)o2)nc1	60	12	0.302	Activity (Mus musculus [7]): Dose-dependent effect; Activity [8]: Non-Toxic; Activity (Mus musculus [9]): Active; inhibition (Acetylcholinesterase [10]): Dose-dependent effect; Activity (Mus musculus [11]): Active; Activity [12]: Non-Toxic; inhibition (Acetylcholinesterase [13]): Active; Activity [14]: Non-Toxic; Activity [15]: Non-Toxic; inhibition (Mus musculus [16]): Active; Activity [17]: Non-Toxic; IC50 at 24 h (in vitro): 79.4 µM; Activity [18]: Non-Toxic; Activity [19]: Non-Toxic; Activity (Mus musculus [20]): Active; Activity [21]: Non-Toxic; Papp at 20 h, 25 ug/ml [6]: 5.82 ×10⁻⁶ cm/s; Activity (Mus musculus [22]): Dose-dependent effect; Activity (Mus musculus [23]): Dose-dependent effect; Ki (Acetylcholinesterase [24]): 0.17 µM
COc1ccc(-c2nnc(Nc3ncccn3)o2)cc1	45.8	> 50.1	1.55	
Clc1ccc(-c2nnc(Nc3ncccn3)o2)cc1	46.2	> 50.1	2.88	
COc1cc(-c2nnc(Nc3ncccn3)o2)cc(OC)c1OC	57.7	> 50.1	1.23	Papp at 20 h, 25 ug/ml [6]: 4.21 ×10⁻⁶ cm/s
